Data reported in ChEMBL document CHEMBL1153373, “Effect of ring size on conformation and biological activity of cyclic cationic antimicrobial peptides” (J Med Chem, 2009).
In brackets after ≈: the same amount, converted by molar mass. Square brackets hold non-standard residues; d marks the D form. Peptide text beside a SMILES is read from it.

Columns and labels:
[1] = test system: Enterococcus faecalis; assay: Antimicrobial activity against Enterococcus faecalis after 24 hrs by standard microtiter dilution method; type: functional
[2] = test system: Stenotrophomonas maltophilia; assay: Antimicrobial activity against Stenotrophomonas maltophilia after 24 hrs by standard microtiter dilution method; type: functional
[3] = test system: Staphylococcus aureus; assay: Antimicrobial activity against Staphylococcus aureus after 24 hrs by standard microtiter dilution method; type: functional
[4] = test system: Enterobacter cloacae; assay: Antimicrobial activity against Enterobacter cloacae after 24 hrs by standard microtiter dilution method; type: functional
[5] = test system: Streptococcus pyogenes; assay: Antimicrobial activity against Streptococcus pyogenes after 24 hrs by standard microtiter dilution method; type: functional
[6] = test system: Streptococcus pneumoniae; assay: Antimicrobial activity against Streptococcus pneumoniae after 24 hrs by standard microtiter dilution method; type: functional
[7] = test system: Klebsiella pneumoniae; assay: Antimicrobial activity against Klebsiella pneumoniae after 24 hrs by standard microtiter dilution method; type: functional
[8] = test system: Cryptococcus neoformans; assay: Antimicrobial activity against Cryptococcus neoformans after 24 hrs by standard microtiter dilution method; type: functional
Summary of the method: (§1)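 Fungal MICs were determined by standard microtitre dilution, taken as the lowest peptide concentration inhibiting growth after 24 h incubation at 37 °C.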

[9] = test system: Acinetobacter calcoaceticus; assay: Antimicrobial activity against Acinetobacter calcoaceticus after 24 hrs by standard microtiter dilution method; type: functional
[10] = test system: Serratia marcescens; assay: Antimicrobial activity against Serratia marcescens after 24 hrs by standard microtiter dilution method; type: functional
[11] = test system: Staphylococcus epidermidis; assay: Antimicrobial activity against Staphylococcus epidermidis after 24 hrs by standard microtiter dilution method; type: functional
[12] = test system: Streptococcus mitis; assay: Antimicrobial activity against Streptococcus mitis after 24 hrs by standard microtiter dilution method; type: functional
[13] = test system: Corynebacterium jeikeium; assay: Antimicrobial activity against Corynebacterium jeikeium after 24 hrs by standard microtiter dilution method; type: functional
[14] = test system: Candida albicans; assay: Antimicrobial activity against Candida albicans after 24 hrs by standard microtiter dilution method; type: functional; summary of the method: as §1
[15] = test system: Pseudomonas aeruginosa; assay: Antimicrobial activity against Pseudomonas aeruginosa after 24 hrs by standard microtiter dilution method; type: functional
[16] = test system: Escherichia coli; assay: Antimicrobial activity against Escherichia coli after 24 hrs by standard microtiter dilution method; type: functional
[17] = Therapeutic index, ratio of hemolytic activity in human RBC to MIC for Enterobacter cloacae; conditions: human red blood cells (RBC), read-out: TI

Structure (SMILES)	MIC [1] [µg/mL]	MIC [2] [µg/mL]	MIC [3] [µg/mL]	MIC [4] [µg/mL]	MIC [5] [µg/mL]	MIC [6] [µg/mL]	MIC [7] [µg/mL]	MIC [8] [µg/mL]	MIC [9] [µg/mL]	MIC [10] [µg/mL]	MIC [11] [µg/mL]	MIC [12] [µg/mL]	MIC [13] [µg/mL]	MIC [14] [µg/mL]	MIC [15] [µg/mL]	MIC [16] [µg/mL]	selectivity ratio [17]
CC(C)C[C@@H]1NC(=O)[C@H](CCCCN)NC(=O)[C@H](C(C)C)NC(=O)[C@@H]2CCCN2C(=O)[C@@H](Cc2ccc(O)cc2)NC(=O)[C@H](CC(C)C)NC(=O)[C@H](CCCCN)NC(=O)[C@H](C(C)C)NC(=O)[C@H](CCCCN)NC(=O)[C@@H]2CCCN2C(=O)[C@@H](Cc2ccc(O)cc2)NC(=O)[C@H](CCCCN)NC1=O (cyclo(KLK[dY]PKVKL[dY]PV))	64 (≈ 43.9 µM)	128 (≈ 87.8 µM)	64 (≈ 43.9 µM)	256 (≈ 176 µM)	2 (≈ 1.37 µM)	16 (≈ 11 µM)	64 (≈ 43.9 µM)	16 (≈ 11 µM)	16 (≈ 11 µM)	256 (≈ 176 µM)	64 (≈ 43.9 µM)	–	–	–	–	–	–
CC(C)C[C@@H]1NC(=O)[C@H](CCCCN)NC(=O)[C@H](C(C)C)NC(=O)[C@@H]2CCCN2C(=O)[C@@H](Cc2ccc(O)cc2)NC(=O)[C@H](CC(C)C)NC(=O)[C@H](CCCCN)NC(=O)[C@H](C(C)C)NC(=O)[C@H](CCCCN)NC(=O)[C@H](CC(C)C)NC(=O)[C@H](CCCCN)NC(=O)[C@@H]2CCCN2C(=O)[C@@H](Cc2ccc(O)cc2)NC(=O)[C@H](CCCCN)NC(=O)[C@H](CCCCN)NC1=O (cyclo(VKLKK[dY]PKLKVKL[dY]P))	8 (≈ 4.38 µM)	–	64 (≈ 35 µM)	–	–	–	8 (≈ 4.38 µM)	64 (≈ 35 µM)	2 (≈ 1.09 µM)	256 (≈ 140 µM)	–	8 (≈ 4.38 µM)	8 (≈ 4.38 µM)	64 (≈ 35 µM)	–	–	–
CC(C)C[C@@H]1NC(=O)[C@H](CCCCN)NC(=O)[C@H](C(C)C)NC(=O)[C@H](CCCCN)NC(=O)[C@H](CC(C)C)NC(=O)[C@@H]2CCCN2C(=O)[C@@H](Cc2ccc(O)cc2)NC(=O)[C@H](C(C)C)NC(=O)[C@H](CCCCN)NC(=O)[C@H](CCCCN)NC(=O)[C@H](C(C)C)NC(=O)[C@@H]2CCCN2C(=O)[C@@H](Cc2ccc(O)cc2)NC1=O (cyclo(KKV[dY]PLKVKL[dY]PV))	8 (≈ 5.14 µM)	16 (≈ 10.3 µM)	–	128 (≈ 82.2 µM)	0.5 (≈ 0.321 µM)	0.5 (≈ 0.321 µM)	–	–	2 (≈ 1.28 µM)	–	2 (≈ 1.28 µM)	–	–	16 (≈ 10.3 µM)	–	–	–
CC(C)C[C@@H]1NC(=O)[C@H](CCCCN)NC(=O)[C@H](C(C)C)NC(=O)[C@@H]2CCCN2C(=O)[C@@H](Cc2ccc(O)cc2)NC(=O)[C@H](CC(C)C)NC(=O)[C@H](CCCCN)NC(=O)[C@H](C(C)C)NC(=O)[C@H](CCCCN)NC(=O)[C@H](CC(C)C)NC(=O)[C@H](CCCCN)NC(=O)[C@@H]2CCCN2C(=O)[C@@H](Cc2ccc(O)cc2)NC(=O)[C@H](C(C)C)NC(=O)[C@H](CCCCN)NC1=O (cyclo(VKLKV[dY]PKLKVKL[dY]P)) [listing 1 of 2 here]	2 (≈ 1.11 µM)	4 (≈ 2.22 µM)	2 (≈ 1.11 µM)	–	0.5 (≈ 0.278 µM)	0.5 (≈ 0.278 µM)	8 (≈ 4.45 µM)	1 (≈ 0.556 µM)	2 (≈ 1.11 µM)	–	–	0.5 (≈ 0.278 µM)	2 (≈ 1.11 µM)	–	–	–	–
CC(C)C[C@@H]1NC(=O)[C@H](CCCCN)NC(=O)[C@H](C(C)C)NC(=O)[C@@H]2CCCN2C(=O)[C@@H](Cc2ccc(O)cc2)NC(=O)[C@H](CC(C)C)NC(=O)[C@H](CCCCN)NC(=O)[C@H](C(C)C)NC(=O)[C@@H]2CCCN2C(=O)[C@@H](Cc2ccc(O)cc2)NC(=O)[C@H](CCCCN)NC1=O (cyclo(VKLK[dY]PVKL[dY]P))	32 (≈ 24.1 µM)	64 (≈ 48.1 µM)	64 (≈ 48.1 µM)	256 (≈ 193 µM)	–	8 (≈ 6.02 µM)	64 (≈ 48.1 µM)	32 (≈ 24.1 µM)	8 (≈ 6.02 µM)	–	–	–	2 (≈ 1.5 µM)	–	256 (≈ 193 µM)	64 (≈ 48.1 µM)	–
CC(C)C[C@@H]1NC(=O)[C@H](CCCCN)NC(=O)[C@H](C(C)C)NC(=O)[C@@H]2CCCN2C(=O)[C@@H](Cc2ccc(O)cc2)NC(=O)[C@H](CC(C)C)NC(=O)[C@H](CCCCN)NC(=O)[C@H](C(C)C)NC(=O)[C@H](CCCCN)NC(=O)[C@H](CC(C)C)NC(=O)[C@H](CCCCN)NC(=O)[C@@H]2CCCN2C(=O)[C@@H](Cc2ccc(O)cc2)NC(=O)[C@H](C(C)C)NC(=O)[C@H](CCCCN)NC1=O (cyclo(VKLKV[dY]PKLKVKL[dY]P)) [listing 2 of 2 here]	–	–	–	–	–	–	–	–	–	–	–	–	–	–	–	–	2
CC(C)C[C@@H]1NC(=O)[C@H](CCCCN)NC(=O)[C@H](C(C)C)NC(=O)[C@@H]2CCCN2C(=O)[C@@H](Cc2ccc(O)cc2)NC(=O)[C@H](CC(C)C)NC(=O)[C@H](CCCCN)NC(=O)[C@H](C(C)C)NC(=O)[C@H](CCCCN)NC(=O)[C@H](CC(C)C)NC(=O)[C@@H]2CCCN2C(=O)[C@@H](Cc2ccc(O)cc2)NC(=O)[C@H](CCCCN)NC1=O (cyclo(VKLK[dY]PLKVKL[dY]P))	4 (≈ 2.55 µM)	–	4 (≈ 2.55 µM)	–	–	–	8 (≈ 5.09 µM)	–	–	–	–	0.5 (≈ 0.318 µM)	2 (≈ 1.27 µM)	–	–	16 (≈ 10.2 µM)	–
CC(C)C[C@@H]1NC(=O)[C@H](CCCCN)NC(=O)[C@@H]2CCCN2C(=O)[C@@H](Cc2ccc(O)cc2)NC(=O)[C@H](CCCCN)NC(=O)[C@H](C(C)C)NC(=O)[C@H](CC(C)C)NC(=O)[C@H](CCCCN)NC(=O)[C@H](C(C)C)NC(=O)[C@@H]2CCCN2C(=O)[C@@H](Cc2ccc(O)cc2)NC(=O)[C@H](CC(C)C)NC(=O)[C@H](CCCCN)NC(=O)[C@H](C(C)C)NC(=O)[C@H](CCCCN)NC1=O (cyclo(VKLVK[dY]PKLKVKL[dY]P))	4 (≈ 2.22 µM)	8 (≈ 4.45 µM)	32 (≈ 17.8 µM)	256 (≈ 142 µM)	–	–	8 (≈ 4.45 µM)	–	–	256 (≈ 142 µM)	16 (≈ 8.9 µM)	4 (≈ 2.22 µM)	1 (≈ 0.556 µM)	–	–	16 (≈ 8.9 µM)	–
CC(C)C[C@@H]1NC(=O)[C@H](CCCCN)NC(=O)[C@H](C(C)C)NC(=O)[C@@H]2CCCN2C(=O)[C@@H](Cc2ccc(O)cc2)NC(=O)[C@H](CC(C)C)NC(=O)[C@H](CCCCN)NC(=O)[C@H](C(C)C)NC(=O)[C@H](CCCCN)NC(=O)[C@H](CC(C)C)NC(=O)[C@@H]2CCCN2C(=O)[C@@H](Cc2ccc(O)cc2)NC(=O)[C@H](C(C)C)NC1=O	4 (≈ 2.59 µM)	32 (≈ 20.8 µM)	4 (≈ 2.59 µM)	256 (≈ 166 µM)	0.5 (≈ 0.324 µM)	0.5 (≈ 0.324 µM)	–	–	4 (≈ 2.59 µM)	256 (≈ 166 µM)	4 (≈ 2.59 µM)	1 (≈ 0.649 µM)	4 (≈ 2.59 µM)	32 (≈ 20.8 µM)	256 (≈ 166 µM)	64 (≈ 41.5 µM)	–
CC(C)C[C@@H]1NC(=O)[C@H](CCCCN)NC(=O)[C@H](C(C)C)NC(=O)[C@@H]2CCCN2C(=O)[C@@H](Cc2ccc(O)cc2)NC(=O)[C@H](CC(C)C)NC(=O)[C@H](CCCCN)NC(=O)[C@H](C(C)C)NC(=O)[C@H](CCCCN)NC(=O)[C@H](CC(C)C)NC(=O)[C@H](CCCCN)NC(=O)[C@@H]2CCCN2C(=O)[C@@H](Cc2ccc(O)cc2)NC(=O)[C@H](CCCCN)NC(=O)[C@H](C(C)C)NC(=O)[C@H](CCCCN)NC1=O (cyclo(VKLKVK[dY]PKLKVKL[dY]P))	4 (≈ 2.08 µM)	–	–	64 (≈ 33.2 µM)	–	1 (≈ 0.519 µM)	–	64 (≈ 33.2 µM)	2 (≈ 1.04 µM)	–	2 (≈ 1.04 µM)	–	–	64 (≈ 33.2 µM)	–	4 (≈ 2.08 µM)	–
CC(C)C[C@@H]1NC(=O)[C@H](CCCCN)NC(=O)[C@H](C(C)C)NC(=O)[C@@H]2CCCN2C(=O)[C@@H](Cc2ccc(O)cc2)NC(=O)[C@H](CC(C)C)NC(=O)[C@H](CCCCN)NC(=O)[C@H](C(C)C)NC(=O)[C@H](CCCCN)NC(=O)[C@@H]2CCCN2C(=O)[C@@H](Cc2ccc(O)cc2)NC1=O	–	–	16 (≈ 12 µM)	256 (≈ 193 µM)	–	2 (≈ 1.5 µM)	32 (≈ 24.1 µM)	–	8 (≈ 6.02 µM)	256 (≈ 193 µM)	–	–	2 (≈ 1.5 µM)	–	–	64 (≈ 48.1 µM)	–
CC(C)C[C@@H]1NC(=O)[C@H](CCCCN)NC(=O)[C@H](C(C)C)NC(=O)[C@H](CCCCN)NC(=O)[C@@H]2CCCN2C(=O)[C@@H](Cc2ccc(O)cc2)NC(=O)[C@H](CCCCN)NC(=O)[C@H](CCCCN)NC(=O)[C@H](C(C)C)NC(=O)[C@@H]2CCCN2C(=O)[C@@H](Cc2ccc(O)cc2)NC1=O (cyclo(VKK[dY]PKVKL[dY]P))	256 (≈ 190 µM)	256 (≈ 190 µM)	256 (≈ 190 µM)	256 (≈ 190 µM)	–	256 (≈ 190 µM)	256 (≈ 190 µM)	128 (≈ 95.2 µM)	–	256 (≈ 190 µM)	256 (≈ 190 µM)	64 (≈ 47.6 µM)	–	256 (≈ 190 µM)	256 (≈ 190 µM)	–	–
